Measurements as given in ChEMBL document CHEMBL1140336, “Synthesis, structure-activity relationships, and biological evaluation of fatty alcohol phosphates as lysophosphatidic acid receptor ligands, activators of PPARgamma, and inhibitors of autotaxin” (J Med Chem, 2005).

Columns and labels:
[1] = target: T1, Lysophosphatidic acid receptor 1 (Homo sapiens, UniProt Q92633); assay: (§1) Inhibition of LPA-induced calcium transients in RH7777 rat hepatoma cells expressing LPA1 receptor; No effect; assay type: functional, cell-based
T1 sequence (Q92633 whole entry): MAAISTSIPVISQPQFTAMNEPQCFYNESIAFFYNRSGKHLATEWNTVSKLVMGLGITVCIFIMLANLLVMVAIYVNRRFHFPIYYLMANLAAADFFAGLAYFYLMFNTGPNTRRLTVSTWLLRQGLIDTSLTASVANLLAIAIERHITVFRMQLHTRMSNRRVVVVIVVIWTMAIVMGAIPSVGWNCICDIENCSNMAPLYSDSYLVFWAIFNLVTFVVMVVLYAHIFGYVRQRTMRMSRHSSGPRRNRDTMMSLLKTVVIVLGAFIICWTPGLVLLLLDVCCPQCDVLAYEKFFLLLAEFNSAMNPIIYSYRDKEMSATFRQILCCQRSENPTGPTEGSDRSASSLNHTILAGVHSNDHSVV
Procedure, shortened: (§2)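 Fura-2 Ca2+ assay. RH7777 cells stably expressing LPA1, LPA2 or LPA3, or PC-3 cells (endogenous LPA1-3), seeded at 50000 cells/well on poly-D-lysine and grown overnight. Serum-starved in modified Krebs, pH 7.4, for 6-8 h (PC-3: 12 h), then Fura-2 AM loaded for 35 min. Compound added at 15 s; wells read 80-120 s. Transient taken as peak minus baseline 340/380 ratio. Antagonism: LPA 18:1 coapplied; highest concentration 30 μM.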

[2] = target: T2, Lysophosphatidic acid receptor 3 (Homo sapiens, UniProt Q9UBY5); assay: Binding affinity for Lysophosphatidic acid receptor 3 expressed in RH7777 rat hepatoma cells; assay type: cell-based; procedure, shortened: as §2
T2 sequence (Q9UBY5 whole entry): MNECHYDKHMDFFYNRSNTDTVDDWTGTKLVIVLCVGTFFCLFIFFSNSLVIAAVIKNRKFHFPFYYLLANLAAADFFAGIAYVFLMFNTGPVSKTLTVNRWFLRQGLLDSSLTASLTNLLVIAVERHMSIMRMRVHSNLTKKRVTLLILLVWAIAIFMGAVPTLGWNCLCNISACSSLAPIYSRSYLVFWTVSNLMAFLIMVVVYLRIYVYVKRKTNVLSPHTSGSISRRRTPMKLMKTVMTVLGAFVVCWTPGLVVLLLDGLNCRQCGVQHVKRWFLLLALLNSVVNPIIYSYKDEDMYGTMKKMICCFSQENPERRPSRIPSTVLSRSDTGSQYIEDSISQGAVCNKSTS

[3] = target: T2, Lysophosphatidic acid receptor 3; assay: Inhibition of LPA-induced calcium transients in RH7777 rat hepatoma cells expressing LPA3 receptor; assay type: functional, cell-based; procedure, shortened: as §2
[4] = target: T1, Lysophosphatidic acid receptor 1; assay: as §1; assay type: functional, cell-based; remark: listed apart in the source
[5] = target: T3, Lysophosphatidic acid receptor 2 (Homo sapiens, UniProt Q9HBW0); assay: Inhibition of LPA-induced calcium transients in RH7777 rat hepatoma cells expressing LPA2 receptor; No effect; assay type: functional, cell-based; procedure, shortened: as §2
T3 sequence (Q9HBW0 whole entry): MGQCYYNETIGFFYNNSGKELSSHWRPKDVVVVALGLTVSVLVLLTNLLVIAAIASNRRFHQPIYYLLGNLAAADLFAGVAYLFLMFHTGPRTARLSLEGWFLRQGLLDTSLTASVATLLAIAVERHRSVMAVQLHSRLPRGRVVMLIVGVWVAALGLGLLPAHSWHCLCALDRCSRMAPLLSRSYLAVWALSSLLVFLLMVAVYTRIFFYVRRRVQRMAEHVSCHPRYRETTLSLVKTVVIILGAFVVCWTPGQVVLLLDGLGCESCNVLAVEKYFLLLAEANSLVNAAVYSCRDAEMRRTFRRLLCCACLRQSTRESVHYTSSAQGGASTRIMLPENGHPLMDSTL

[6] = target: T2, Lysophosphatidic acid receptor 3; assay: Inhibition of LPA-induced calcium transients in RH7777 rat hepatoma cells expressing LPA3 receptor; No effect; assay type: functional, cell-based; procedure, shortened: as §2
[7] = target: T3, Lysophosphatidic acid receptor 2; assay: Inhibition of LPA-induced calcium transients in RH7777 rat hepatoma cells expressing LPA2 receptor; assay type: functional, cell-based
[8] = system: PC-3; assay: Inhibitory concentration against LPA expressed in PC-3 cells; Weak antagonist; assay type: functional, cell-based, Homo sapiens; procedure, shortened: as §2
[9] = Percent maximal efficacy in PC-3 cells; assay type: functional, Homo sapiens
Procedure, shortened: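 PC-3 human prostate cancer cells, which express LPA1-3 endogenously, 50000 cells/well. Serum-starved 12 h in modified Krebs, loaded with Fura-2 AM, read in a FlexStation. Ca2+ transient = 340/380 ratio peak minus baseline. Agonism (Emax as % of maximal LPA 18:1 response) and inhibition of LPA-induced transients were measured.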

With `CCCCCCCCCCCCCCCC(=O)N[C@@H](Cc1ccc(OP(=O)(O)O)cc1)C(=O)O` the EC50 [1] was “Not Active”, the Ki [2] was 2.33 µM and the IC50 [3] was 5.57 µM. For the same compound, the IC50 [4] was “Not Active”, the IC50 [5] was “Not Active” and the EC50 [6] was “Not Active”. For the same compound, the EC50 [7] was about 11 µM, the IC50 [8] was “Partial antagonist” and the Emax [9] was 25%.
